Assay [1] concerns the target T1, Homeodomain-interacting protein kinase 4 (Homo sapiens) (UniProt Q8NE63).
T1 sequence (whole entry): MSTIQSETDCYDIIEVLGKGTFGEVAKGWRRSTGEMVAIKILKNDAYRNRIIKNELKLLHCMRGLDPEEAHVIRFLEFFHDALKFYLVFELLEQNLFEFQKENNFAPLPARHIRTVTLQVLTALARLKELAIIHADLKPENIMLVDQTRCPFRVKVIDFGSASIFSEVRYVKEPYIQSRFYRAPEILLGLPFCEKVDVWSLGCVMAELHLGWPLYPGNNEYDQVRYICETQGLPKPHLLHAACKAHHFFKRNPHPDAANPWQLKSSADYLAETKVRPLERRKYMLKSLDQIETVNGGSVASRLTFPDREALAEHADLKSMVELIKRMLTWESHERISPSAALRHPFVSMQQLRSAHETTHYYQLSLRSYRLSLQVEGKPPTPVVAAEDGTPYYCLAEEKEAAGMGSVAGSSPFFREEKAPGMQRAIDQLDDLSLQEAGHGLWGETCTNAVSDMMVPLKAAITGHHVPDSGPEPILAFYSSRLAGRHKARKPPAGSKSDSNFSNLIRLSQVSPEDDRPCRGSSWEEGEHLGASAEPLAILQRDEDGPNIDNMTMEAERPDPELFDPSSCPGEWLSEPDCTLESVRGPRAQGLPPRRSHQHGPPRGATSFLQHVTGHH
Kind of assay: Inhibition of human recombinant HIPK4 at 40 nM in presence of ATP by radiometric assay relative to control.

For assay [2], the target named is T2, Mitogen-activated protein kinase kinase kinase 3 (Homo sapiens) (UniProt Q99759).
T2 sequence (whole entry): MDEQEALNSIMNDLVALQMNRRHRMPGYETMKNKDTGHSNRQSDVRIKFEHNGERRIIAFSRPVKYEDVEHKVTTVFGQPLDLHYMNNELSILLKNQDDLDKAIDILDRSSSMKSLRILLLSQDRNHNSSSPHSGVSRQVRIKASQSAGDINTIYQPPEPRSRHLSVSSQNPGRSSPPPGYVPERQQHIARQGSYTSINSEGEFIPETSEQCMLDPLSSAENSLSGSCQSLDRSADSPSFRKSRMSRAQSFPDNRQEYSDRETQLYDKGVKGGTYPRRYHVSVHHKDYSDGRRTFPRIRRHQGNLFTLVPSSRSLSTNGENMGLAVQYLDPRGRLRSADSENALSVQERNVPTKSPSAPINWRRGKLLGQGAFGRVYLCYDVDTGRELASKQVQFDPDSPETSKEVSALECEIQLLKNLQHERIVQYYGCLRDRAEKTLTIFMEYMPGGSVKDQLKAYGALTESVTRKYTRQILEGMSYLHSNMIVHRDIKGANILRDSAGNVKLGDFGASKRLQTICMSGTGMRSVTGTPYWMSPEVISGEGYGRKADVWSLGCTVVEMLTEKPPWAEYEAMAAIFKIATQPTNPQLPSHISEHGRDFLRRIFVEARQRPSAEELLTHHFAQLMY
Kind of assay: Inhibition of human recombinant MAP3K3 at 40 nM related to control ULK1.

Assay [3] has as its target Serine/threonine-protein kinase 32C (Homo sapiens) (UniProt Q86UX6). Kind of assay: Inhibition of human recombinant YANK3 at 40 nM related to control ULK1.
Assay [4] has as its target Ribosomal protein S6 kinase alpha-3 (Homo sapiens) (UniProt P51812). Kind of assay: Inhibition of human recombinant RSK2 at 40 nM related to control ULK1.
The target in assay [5] is MAP kinase-activated protein kinase 2 (Homo sapiens) (UniProt P49137). The assay can be described thus: Inhibition of human recombinant MAPKAPK2 at 40 nM related to control ULK1.
Assay [6] concerns the target Serine/threonine-protein kinase MRCK beta (Homo sapiens) (UniProt Q9Y5S2). The assay can be described thus: Inhibition of human recombinant MRCKb at 500 nM related to control ULK1.
The target in assay [7] is T3, Serine/threonine-protein kinase 17B (Homo sapiens) (UniProt O94768).
T3 sequence (whole entry): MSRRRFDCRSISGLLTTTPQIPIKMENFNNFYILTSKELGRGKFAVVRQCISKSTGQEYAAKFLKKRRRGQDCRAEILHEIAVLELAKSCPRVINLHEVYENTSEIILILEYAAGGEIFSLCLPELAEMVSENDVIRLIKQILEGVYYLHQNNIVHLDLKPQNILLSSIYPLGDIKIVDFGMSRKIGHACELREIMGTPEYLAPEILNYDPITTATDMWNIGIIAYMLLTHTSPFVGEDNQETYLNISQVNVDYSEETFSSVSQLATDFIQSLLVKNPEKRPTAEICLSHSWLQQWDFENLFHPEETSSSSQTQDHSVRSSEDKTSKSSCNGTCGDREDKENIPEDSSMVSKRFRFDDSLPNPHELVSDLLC
Kind of assay: Inhibition of human recombinant DRAK2 at 500 nM in presence of ATP by radiometric assay relative to control.

Assay [8] has as its target T4, Activin receptor type-1 (Homo sapiens) (UniProt Q04771).
T4 sequence (whole entry): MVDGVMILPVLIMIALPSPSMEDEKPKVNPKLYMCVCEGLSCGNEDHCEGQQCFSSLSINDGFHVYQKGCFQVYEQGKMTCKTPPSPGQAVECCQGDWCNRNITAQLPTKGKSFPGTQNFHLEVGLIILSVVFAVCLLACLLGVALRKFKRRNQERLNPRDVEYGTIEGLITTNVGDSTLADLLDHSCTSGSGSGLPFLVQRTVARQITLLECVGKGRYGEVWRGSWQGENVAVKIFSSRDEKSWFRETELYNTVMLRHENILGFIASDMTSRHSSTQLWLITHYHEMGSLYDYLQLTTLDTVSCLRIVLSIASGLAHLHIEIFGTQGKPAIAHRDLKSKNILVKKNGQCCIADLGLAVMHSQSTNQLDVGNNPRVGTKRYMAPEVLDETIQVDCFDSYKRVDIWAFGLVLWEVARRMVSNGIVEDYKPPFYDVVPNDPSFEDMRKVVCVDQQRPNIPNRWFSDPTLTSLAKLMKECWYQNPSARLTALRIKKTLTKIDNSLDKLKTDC
The assay can be described thus: Inhibition of human recombinant ALK2 at 500 nM related to control ULK1. In outline:
(§1)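 Panel of 327 recombinant human kinases, each assayed in vitro by radiometric activity assay in duplicate at a single inhibitor concentration per compound, chosen with reference to its ULK1 inhibition. Activity remaining was expressed as percent of vehicle control, and percent inhibition was calculated as 100 minus percent activity remaining.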

Assay [9] concerns the target Serine/threonine-protein kinase mTOR (Homo sapiens) (UniProt P42345). The assay can be described thus: Inhibition of human recombinant FRAP at 15 nM related to control ULK1.
In assay [10] the target is Cyclin-dependent kinase 3 (Homo sapiens) (UniProt Q00526). The assay can be described thus: Inhibition of human recombinant CDK3 at 15 nM in presence of ATP by radiometric assay relative to control.
In assay [11] the target is Tyrosine-protein kinase receptor UFO (Homo sapiens) (UniProt P30530). The assay can be described thus: Inhibition of human recombinant AXL at 15 nM related to control ULK1. The method, boiled down:
as §1

The target in assay [12] is Serine/threonine-protein kinase WNK1 (Homo sapiens) (UniProt Q9H4A3). Kind of assay: Inhibition of human recombinant Wnk1 at 15 nM related to control ULK1.

Usually inhibition stands for the percentage by which the read-out fell short of the control.

Serine/threonine-protein kinase 32C (Homo sapiens), sequence (Q86UX6 whole entry): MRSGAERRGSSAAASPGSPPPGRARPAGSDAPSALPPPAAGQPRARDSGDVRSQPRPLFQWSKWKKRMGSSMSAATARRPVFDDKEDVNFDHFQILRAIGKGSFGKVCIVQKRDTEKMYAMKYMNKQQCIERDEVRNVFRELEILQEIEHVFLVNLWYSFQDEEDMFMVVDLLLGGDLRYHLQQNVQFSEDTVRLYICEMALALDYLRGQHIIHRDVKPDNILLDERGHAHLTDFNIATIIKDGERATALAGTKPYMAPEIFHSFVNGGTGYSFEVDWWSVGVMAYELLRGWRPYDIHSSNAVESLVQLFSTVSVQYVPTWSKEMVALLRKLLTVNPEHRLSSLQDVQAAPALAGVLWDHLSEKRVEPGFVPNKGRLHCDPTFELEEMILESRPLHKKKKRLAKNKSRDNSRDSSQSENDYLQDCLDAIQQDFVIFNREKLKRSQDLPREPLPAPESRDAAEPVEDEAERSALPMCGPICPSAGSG
Ribosomal protein S6 kinase alpha-3 (Homo sapiens), sequence (P51812 whole entry): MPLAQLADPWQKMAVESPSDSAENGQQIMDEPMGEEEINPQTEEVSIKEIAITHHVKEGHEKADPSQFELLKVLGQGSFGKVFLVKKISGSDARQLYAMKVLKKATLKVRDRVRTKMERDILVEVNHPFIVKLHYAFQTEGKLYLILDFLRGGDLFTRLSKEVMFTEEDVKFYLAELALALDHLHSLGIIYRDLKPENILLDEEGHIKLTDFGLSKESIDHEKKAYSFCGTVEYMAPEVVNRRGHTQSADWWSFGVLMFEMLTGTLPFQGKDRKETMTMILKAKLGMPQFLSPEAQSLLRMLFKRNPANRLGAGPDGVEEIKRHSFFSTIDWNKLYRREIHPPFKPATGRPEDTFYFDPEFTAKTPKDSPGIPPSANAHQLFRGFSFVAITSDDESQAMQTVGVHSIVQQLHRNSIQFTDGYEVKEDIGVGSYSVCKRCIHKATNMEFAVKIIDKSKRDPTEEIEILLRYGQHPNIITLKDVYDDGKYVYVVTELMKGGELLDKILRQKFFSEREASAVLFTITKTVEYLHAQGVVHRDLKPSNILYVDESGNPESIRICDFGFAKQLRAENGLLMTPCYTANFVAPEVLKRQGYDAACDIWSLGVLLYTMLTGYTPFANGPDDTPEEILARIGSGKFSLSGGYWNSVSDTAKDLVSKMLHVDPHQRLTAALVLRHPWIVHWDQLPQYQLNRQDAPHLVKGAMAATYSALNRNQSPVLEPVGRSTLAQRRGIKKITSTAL
Serine/threonine-protein kinase MRCK beta (Homo sapiens), sequence (Q9Y5S2 whole entry): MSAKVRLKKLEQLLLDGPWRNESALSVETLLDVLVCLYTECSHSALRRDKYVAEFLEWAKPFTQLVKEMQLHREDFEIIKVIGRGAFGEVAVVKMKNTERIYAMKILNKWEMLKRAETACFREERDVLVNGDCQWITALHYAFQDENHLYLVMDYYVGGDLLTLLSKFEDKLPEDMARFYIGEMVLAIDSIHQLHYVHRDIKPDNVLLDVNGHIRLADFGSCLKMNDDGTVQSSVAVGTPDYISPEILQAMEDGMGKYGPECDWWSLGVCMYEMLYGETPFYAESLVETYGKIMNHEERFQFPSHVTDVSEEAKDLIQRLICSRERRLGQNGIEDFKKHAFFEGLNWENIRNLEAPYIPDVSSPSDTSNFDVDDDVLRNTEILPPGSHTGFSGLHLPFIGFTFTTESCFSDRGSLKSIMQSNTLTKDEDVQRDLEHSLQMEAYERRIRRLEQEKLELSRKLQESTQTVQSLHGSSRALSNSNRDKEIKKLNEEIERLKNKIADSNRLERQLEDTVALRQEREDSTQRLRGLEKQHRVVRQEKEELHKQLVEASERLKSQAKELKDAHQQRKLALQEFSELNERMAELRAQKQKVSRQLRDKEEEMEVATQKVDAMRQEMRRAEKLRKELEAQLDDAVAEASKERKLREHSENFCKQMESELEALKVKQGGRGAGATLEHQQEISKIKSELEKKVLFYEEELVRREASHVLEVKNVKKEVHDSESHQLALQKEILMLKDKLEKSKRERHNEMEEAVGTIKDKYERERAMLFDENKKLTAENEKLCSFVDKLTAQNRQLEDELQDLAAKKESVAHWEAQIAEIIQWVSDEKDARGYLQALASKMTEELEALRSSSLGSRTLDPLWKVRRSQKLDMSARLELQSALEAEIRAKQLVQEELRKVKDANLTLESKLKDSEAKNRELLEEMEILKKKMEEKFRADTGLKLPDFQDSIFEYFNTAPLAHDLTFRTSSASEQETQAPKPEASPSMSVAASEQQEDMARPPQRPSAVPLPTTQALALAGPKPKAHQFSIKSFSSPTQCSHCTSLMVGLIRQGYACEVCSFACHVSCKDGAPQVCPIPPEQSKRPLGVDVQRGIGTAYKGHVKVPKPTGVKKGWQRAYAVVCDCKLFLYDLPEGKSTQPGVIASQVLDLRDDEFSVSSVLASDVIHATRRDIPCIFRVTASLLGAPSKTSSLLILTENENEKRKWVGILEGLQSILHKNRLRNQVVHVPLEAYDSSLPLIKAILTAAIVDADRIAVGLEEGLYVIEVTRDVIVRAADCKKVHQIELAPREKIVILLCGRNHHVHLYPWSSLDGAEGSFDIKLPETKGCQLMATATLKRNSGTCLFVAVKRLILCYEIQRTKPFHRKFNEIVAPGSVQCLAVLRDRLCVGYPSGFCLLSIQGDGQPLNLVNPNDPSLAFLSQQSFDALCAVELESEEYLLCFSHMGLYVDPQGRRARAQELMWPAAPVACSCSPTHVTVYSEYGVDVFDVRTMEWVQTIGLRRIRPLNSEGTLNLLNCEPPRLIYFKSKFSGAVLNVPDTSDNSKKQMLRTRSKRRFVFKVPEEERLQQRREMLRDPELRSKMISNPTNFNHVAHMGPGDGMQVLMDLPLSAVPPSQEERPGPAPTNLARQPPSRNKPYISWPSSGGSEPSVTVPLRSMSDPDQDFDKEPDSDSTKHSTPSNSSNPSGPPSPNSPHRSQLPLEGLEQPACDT
Tyrosine-protein kinase receptor UFO (Homo sapiens), sequence (P30530 whole entry): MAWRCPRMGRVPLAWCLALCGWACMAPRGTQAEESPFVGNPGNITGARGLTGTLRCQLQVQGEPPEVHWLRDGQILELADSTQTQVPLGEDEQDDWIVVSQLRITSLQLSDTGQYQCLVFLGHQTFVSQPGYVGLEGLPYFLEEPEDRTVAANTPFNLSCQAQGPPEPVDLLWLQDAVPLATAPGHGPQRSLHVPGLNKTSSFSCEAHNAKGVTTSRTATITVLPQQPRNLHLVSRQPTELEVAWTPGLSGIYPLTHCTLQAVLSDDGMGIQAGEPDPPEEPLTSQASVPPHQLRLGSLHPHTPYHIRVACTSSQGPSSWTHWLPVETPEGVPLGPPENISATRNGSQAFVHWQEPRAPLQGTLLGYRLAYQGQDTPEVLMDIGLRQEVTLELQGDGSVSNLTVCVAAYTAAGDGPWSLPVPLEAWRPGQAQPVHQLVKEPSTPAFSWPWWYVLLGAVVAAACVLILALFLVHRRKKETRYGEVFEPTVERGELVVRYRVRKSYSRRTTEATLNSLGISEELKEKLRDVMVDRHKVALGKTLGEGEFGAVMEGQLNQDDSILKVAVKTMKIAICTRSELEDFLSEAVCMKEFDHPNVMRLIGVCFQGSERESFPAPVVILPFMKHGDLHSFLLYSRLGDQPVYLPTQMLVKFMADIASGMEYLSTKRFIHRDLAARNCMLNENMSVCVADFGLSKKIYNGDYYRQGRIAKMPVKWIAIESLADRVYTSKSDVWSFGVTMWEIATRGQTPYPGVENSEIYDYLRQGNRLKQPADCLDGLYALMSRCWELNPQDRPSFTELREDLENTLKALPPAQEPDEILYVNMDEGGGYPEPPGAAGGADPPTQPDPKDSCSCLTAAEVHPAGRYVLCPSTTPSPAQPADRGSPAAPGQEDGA
MAP kinase-activated protein kinase 2 (Homo sapiens), sequence (P49137 whole entry, looked up): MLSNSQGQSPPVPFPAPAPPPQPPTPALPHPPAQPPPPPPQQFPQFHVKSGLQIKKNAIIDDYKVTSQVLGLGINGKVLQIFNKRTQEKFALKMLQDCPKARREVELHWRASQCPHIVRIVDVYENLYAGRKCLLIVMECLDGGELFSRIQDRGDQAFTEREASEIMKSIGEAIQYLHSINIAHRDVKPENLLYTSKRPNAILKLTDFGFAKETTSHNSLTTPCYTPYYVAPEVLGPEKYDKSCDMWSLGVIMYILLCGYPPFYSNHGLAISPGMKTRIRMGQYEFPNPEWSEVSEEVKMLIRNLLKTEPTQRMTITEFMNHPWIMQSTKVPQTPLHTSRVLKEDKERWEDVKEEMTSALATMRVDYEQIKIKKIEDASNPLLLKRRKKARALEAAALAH
Cyclin-dependent kinase 3 (Homo sapiens), sequence (Q00526 whole entry, looked up): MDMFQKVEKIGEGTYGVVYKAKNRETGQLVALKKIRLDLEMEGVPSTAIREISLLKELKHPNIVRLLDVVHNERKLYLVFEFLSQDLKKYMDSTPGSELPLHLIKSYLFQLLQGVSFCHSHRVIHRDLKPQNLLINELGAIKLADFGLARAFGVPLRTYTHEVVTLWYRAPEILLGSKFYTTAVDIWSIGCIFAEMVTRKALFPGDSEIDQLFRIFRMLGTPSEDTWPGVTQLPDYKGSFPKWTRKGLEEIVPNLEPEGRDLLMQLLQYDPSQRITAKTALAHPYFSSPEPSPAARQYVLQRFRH

As for `O=C(N[C@@H](C1CC1)C(F)(F)F)c1cc(-c2cnn3cc(-c4ccc(F)cc4)cnc23)cs1`, the inhibition in assay [1] amounted to 0%. For the same compound, the fold change (FC) in [2] amounted to 0; in assay [3] it was 0.07; in assay [4], 0; in [5], 0.
Turning to `CNC(=O)c1ccccc1Oc1nc(Nc2cc(OC)c(OC)c(OC)c2)ncc1Br`, the fold change (FC) came out at 0 in assay [6] and 0.62 in assay [8]. Further, the inhibition in assay [7] stood at 6%.
`CC(C)[C@H](NC(=O)c1cc(-c2cnn3cc(-c4ccc(OCCN5CCCCC5)cc4)cnc23)cs1)C(F)(F)F`: the fold change (FC) worked out at 0 in assay [9], 0.13 in [11] and 0.05 in [12]. Moreover, the inhibition in assay [10] came out at 5%.

Source of the values: ChEMBL document CHEMBL5653631, “A Potent and Selective ULK1 Inhibitor Suppresses Autophagy and Sensitizes Cancer Cells to Nutrient Stress” (iScience, 2018).
